Test [1] concerns the target T1, NAD-dependent protein deacetylase sirtuin-2 (Homo sapiens, UniProt Q8IXJ6).
T1 sequence (Q8IXJ6 whole entry): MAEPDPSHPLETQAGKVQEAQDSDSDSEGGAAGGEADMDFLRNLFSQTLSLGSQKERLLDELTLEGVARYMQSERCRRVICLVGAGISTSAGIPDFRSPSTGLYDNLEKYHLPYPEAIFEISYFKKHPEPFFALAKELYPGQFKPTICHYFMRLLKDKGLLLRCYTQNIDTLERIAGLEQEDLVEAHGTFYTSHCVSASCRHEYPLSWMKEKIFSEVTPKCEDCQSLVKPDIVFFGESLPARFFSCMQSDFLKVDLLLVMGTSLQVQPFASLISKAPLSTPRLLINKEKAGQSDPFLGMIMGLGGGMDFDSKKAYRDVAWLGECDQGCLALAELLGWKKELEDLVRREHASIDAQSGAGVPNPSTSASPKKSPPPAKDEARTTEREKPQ
Put plainly: Inhibition of recombinant His-tagged SIRT2 (56 to 356 residues) (unknown origin) expressed in Escherichia coli Transetta(DE3) using AcIQF as substrate preincubated for 30 mins followed by substrate and NAD+ addition measured after 2 hrs by fluorescence assay.

Test [2] has as its system NCI-H441. The experiment in a line: Antimigratory activity against human NCI-H441 cells assessed as reduction in wound closure at 30 uM after 24 hrs by light microscopic method. It is filed as functional, cell-based. The gist of the method: (§1)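 Confluent monolayers in 12-well plates were scratched with a sterile pipette tip, then treated with DMSO vehicle or compound for 24 h. Wounds photographed by digital camera on a light microscope.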

Test [3] relates to NCI-H441. The experiment in a line: Antiproliferative activity against human NCI-H441 cells assessed as reduction in EdU incorporation at 30 uM after 48 hrs by DAPI staining based fluorescence microscopic method. The format is functional, cell-based. The gist of the method: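 Cells in 96-well plates treated with DMSO vehicle or compound (30 μM) for 48 h. Proliferation measured by EdU incorporation kit per manufacturer. EdU and DAPI nuclear fluorescence imaged on a high-content reader.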

Test [4] concerns NCI-H441. The experiment in a line: Induction of apoptosis in human NCI-H441 cells assessed as necrotic cells at 30 uM after 48 hrs by Annexin V-FITC/propidium iodide staining based flow cytometry (reference value: 1.79%). The format is functional.
Test [5] has as its system NCI-H441. The experiment in a line: Antiproliferative activity against human NCI-H441 cells after 72 hrs by MTT assay. The settings on record: NCI-H441, 72 h. The format is functional, cell-based. The gist of the method:
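Cells in 96-well plates given DMSO vehicle or a range of compound concentrations for 72 h. MTT reagent (5 mg/mL stock) added, then 4 h at 37 °C. Formazan dissolved overnight in 20% acidified SDS (w/v), absorbance read at 570 nm. IC50 taken from the viability profile.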
(Formazan colour is commonly taken as a measure of viable cells.)

The test system of test [6] is NCI-H441. Put plainly: Anticlonogenic activity against human NCI-H441 cells at 10 to 30 uM after 2 weeks by crystal violet staining based assay. The format is functional, cell-based. A digest of the protocol: (§2)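 Cells seeded at 5,000 per well in six-well plates and exposed to DMSO vehicle or compound for 2 weeks, with agents replaced every 3 days. Cells then fixed with methanol and stained with 0.05% crystal violet (w/v).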

Test [7] concerns NCI-H441. The experiment in a line: Induction of apoptosis in human NCI-H441 cells assessed as live cells at 30 uM after 48 hrs by Annexin V-FITC/propidium iodide staining based flow cytometry (reference value: 88.5%). The format is functional.
Test [8] relates to NCI-H441. The experiment in a line: Anti-invasive activity against human NCI-H441 cells at 30 uM after 48 hrs by crystal violet staining based transwell assay. It is filed as functional, cell-based. The gist of the method: (§3)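 H441 cells in serum-free RPMI1640 seeded at 5 × 10⁴/100 μL into Matrigel-precoated insert upper chambers, with DMSO vehicle or compound in serum-free medium above. Lower chambers held RPMI1640 complete medium. After 48 h, invaded cells fixed with methanol and stained with 0.05% crystal violet (w/v).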

Test [9] has as its system NCI-H441. Put plainly: Induction of apoptosis in human NCI-H441 cells assessed as late apoptotic cells at 30 uM after 48 hrs by Annexin V-FITC/propidium iodide staining based flow cytometry (reference value: 7.25%). It is filed as functional. On the technique in general: In flow cytometry, cells or beads pass a laser one at a time.
In test [10] the test system is NCI-H441. Put plainly: Induction of apoptosis in human NCI-H441 cells assessed as early apoptotic cells at 30 uM after 48 hrs by Annexin V-FITC/propidium iodide staining based flow cytometry (reference value: 2.47%). The format is functional.
In test [11] the target is T2, NAD-dependent protein deacetylase sirtuin-2 (Homo sapiens) (UniProt Q8IXJ6).
T2 sequence (whole entry): T1 sequence (Q8IXJ6 whole entry)
Put plainly: Inhibition of SIRT2 in human NCI-H441 cells assessed as increase in acetylated alpha-tubulin level after 72 hrs by Western blot analysis. The format is cell-based. The gist of the method:
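H441 cells (ATCC, passaged <6 months after resuscitation) exposed to compound for 72 h. Whole-cell lysates separated by SDS-PAGE, transferred to PVDF and probed with anti-Ac-α-tubulin and anti-α-tubulin (1:1,000), then HRP secondaries (1:5,000) with ECL detection. Ac-α-tubulin normalized to α-tubulin, expressed relative to untreated control set to 1.0.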
(Immunoblotting shows a protein as a band on a membrane.)

Test [12] relates to NCI-H441. Put plainly: Antimigratory activity against human NCI-H441 cells assessed as reduction in wound closure at 10 to 30 uM after 24 hrs by light microscopic method. It is filed as functional, cell-based. A digest of the protocol: as §1
Test [13] relates to NCI-H441. Put plainly: Anti-invasive activity against human NCI-H441 cells after 48 hrs by crystal violet staining based transwell assay. The format is functional, cell-based. A digest of the protocol: as §3
Test [14] relates to NCI-H441. The experiment in a line: Anticlonogenic activity against human NCI-H441 cells at 3 to 30 uM after 2 weeks by crystal violet staining based assay. The format is functional, cell-based. The gist of the method:
as §2

The text below walks through data of ChEMBL document CHEMBL4152324 (Eur J Med Chem, 2018).

Molecules are shown by their SMILES. The source made the active and inactive calls. The rule behind the calls is not given here. Some results are limits rather than exact numbers.

Take `Cn1cc(C(=O)Nc2ccc(OCc3cccc(NC(=O)CSc4nnc5ccccn45)c3)cc2)cn1`: in test [1] (read-out: IC50), the IC50 was greater than 300 µM.
In the case of `Cc1cc(C)nc(SCC(=O)Nc2cccc(COc3ccc(NC(=O)CCCN[C@@H]4CCCC[C@H]4O)cc3)c2)n1`, the IC50 in test [1] (read-out: IC50) came to 175 µM.
Take `Cc1cc(C)nc(SCC(=O)Nc2cccc(COc3ccc(NC(=O)c4cccs4)cc3)c2)n1`: the IC50 in test [1] (read-out: IC50) was determined as 3.41 µM.
Regarding `Cc1cccc(SCC(=O)Nc2cccc(COc3ccc(NC(=O)c4cccs4)cc3)c2)c1`, the IC50 in [1] (read-out: IC50) is greater than 300 µM.
With `Cc1cc(C)nc(SCC(=O)Nc2cccc(COc3ccc(NC(=O)CCCN)cc3)c2)n1`, the IC50 in test [1] (read-out: IC50) turned out to be 70.6 µM.
Take `Cc1cc(C)nc(SCC(=O)Nc2cccc(COc3ccc(NC(=O)C4CCOCC4)cc3)c2)n1`: the IC50 in test [1] (read-out: IC50) came out at 1.32 µM.
As for `Cc1cc(C)cc(OCC(=O)Nc2cccc(COc3ccc(NC(=O)c4cccs4)cc3)c2)c1`, the IC50 in [1] (read-out: IC50) was greater than 300 µM.
Turning to `C/C=C/C(=O)Nc1ccc(OCc2cccc(NC(=O)CSc3nc(C)cc(C)n3)c2)cc1`, the IC50 in [1] (read-out: IC50) worked out at 89.3 µM.
As to `Cc1cc(C)nc(SCC(=O)Nc2cccc(COc3cccc(NC(=O)c4ccccn4)c3)c2)n1`, in test [1] (read-out: IC50), the IC50 was greater than 300 µM.
For the compound `Cc1cc(C)nc(SCC(=O)Nc2cccc(COc3cccc(NC(=O)c4cnn(C)c4)c3)c2)n1`, the outcome in the test with NCI-H441 [2], in the test with NCI-H441 [3], in the test on NCI-H441 [6] and in the test with NCI-H441 [8] was inactive. Moreover, the Activity amounted to 2.21% in the test on NCI-H441 [4], 87.8% in the test on NCI-H441 [7], 7.39% in the test with NCI-H441 [9] and 2.61% in the test with NCI-H441 [10]. Besides, the IC50 is greater than 100 µM in the test with NCI-H441 [5] and 93.7 µM in test [1] (read-out: IC50).
In the case of `O=C(CSc1nnc2ccccn12)Nc1cccc(COc2ccc(NC(=O)c3cccs3)cc2)c1`, in test [1] (read-out: IC50), the IC50 is greater than 300 µM.
`Cc1cc(C)nc(SCC(=O)Nc2cccc(COc3ccc(NC(=O)CCN)cc3)c2)n1`: the IC50 in [1] (read-out: IC50) is 300 µM.
Turning to `Cc1cc(C)nc(SCC(=O)Nc2cccc(COc3cccc(NC(=O)C4CCCN4)c3)c2)n1` (centres undefined), the IC50 in test [1] (read-out: IC50) stood at 142 µM.
On the same count and under the same terms, with `O=C(CSc1nc[nH]n1)Nc1cccc(COc2ccc(NC(=O)c3cccs3)cc2)c1` the figure was greater than 300 µM; with `Cc1cc(C)nc(SCC(=O)Nc2cccc(COc3ccc(NC(=O)OC(C)(C)C)cc3)c2)n1`, 100 µM.
Take `CC(=O)NCC(=O)Nc1ccc(OCc2cccc(NC(=O)CSc3nc(C)cc(C)n3)c2)cc1`: in [1] (read-out: IC50), the IC50 is greater than 300 µM.
For `Cc1cc(C)nc(SCC(=O)Nc2cccc(COc3ccc(NC(=O)CCN[C@@H]4CCCC[C@H]4O)cc3)c2)n1`, the IC50 in test [1] (read-out: IC50) was greater than 300 µM.
Regarding `Cc1cc(C)nc(SCC(=O)Nc2cccc(COc3cccc(NC(=O)c4cccs4)c3)c2)n1`, the IC50 in test [1] (read-out: IC50) was determined as 128 µM.
With `Cn1nnnc1SCC(=O)Nc1cccc(COc2ccc(NC(=O)c3cccs3)cc2)c1`, in test [1] (read-out: IC50), the IC50 worked out at 44.5 µM.
Take `Cc1cc(C)nc(SCC(=O)Nc2cccc(COc3ccc(NC(=O)c4cnn(C)c4)cc3)c2)n1`: the outcome in the test with NCI-H441 [3], with NCI-H441 [12] and with NCI-H441 [14] was Active. In addition, in [11], the inhibition entry was “Dose-dependent effect”. The Activity with NCI-H441 [4] was 2.26%; in the test on NCI-H441 [13] it was “Dose-dependent effect”; with NCI-H441 [7], 87.8%; with NCI-H441 [9], 7.22%; with NCI-H441 [10] it was 2.69%. Besides, the results for the IC50 (in the test on NCI-H441 [5]; in test [1] (read-out: IC50)) were 3.93 µM and 0.815 µM, respectively.
With `Cc1cc(C)nc(SCC(=O)Nc2cccc(COc3ccc(NC(=O)CCCNC(=O)OC(C)(C)C)cc3)c2)n1`, in test [1] (read-out: IC50), the IC50 is greater than 300 µM.
The same measure, in the same setting: with `Cc1cc(C)nc(SCC(=O)Nc2cccc(COc3ccc(NC(=O)C4CCCN4C(=O)OC(C)(C)C)cc3)c2)n1` (centres undefined) the figure was 76.1 µM; with `Cc1cc(C)nc(SCC(=O)Nc2cccc(COc3ccc(NC(=O)c4ccco4)cc3)c2)n1`, 3.1 µM; with `O=C(COc1cccc2ccccc12)Nc1cccc(COc2ccc(NC(=O)c3cccs3)cc2)c1`, greater than 300 µM.
Same read-out and setting: with `Cc1cc(C)nc(SCC(=O)Nc2cccc(COc3ccc(NC(=O)c4ccccn4)cc3)c2)n1` the figure was 29.4 µM.
As for `CC(C)n1ncnc1SCC(=O)Nc1cccc(COc2ccc(NC(=O)c3cccs3)cc2)c1`, the IC50 in [1] (read-out: IC50) was determined as 270 µM.
`Cc1cc(C)nc(SCC(=O)Nc2cccc(COc3ccc(NC(=O)CNC(=O)OCc4ccccc4)cc3)c2)n1`: in test [1] (read-out: IC50), the IC50 was greater than 300 µM.
Take `CNC(=S)NCCC(=O)Nc1ccc(OCc2cccc(NC(=O)CSc3nc(C)cc(C)n3)c2)cc1`: the IC50 in test [1] (read-out: IC50) came to 11.7 µM.
As for `Cc1cc(C)nc(SCC(=O)Nc2cccc(COc3cccc(NC(=O)C4CCOCC4)c3)c2)n1`, the IC50 in [1] (read-out: IC50) was found to be 169 µM.
Regarding `Cc1cc(C)nc(SCC(=O)Nc2cccc(COc3ccc(NC(=O)CCNC(=O)OC(C)(C)C)cc3)c2)n1`, the IC50 in [1] (read-out: IC50) stood at 300 µM.
For the compound `Cc1cc(C)nc(SCC(=O)Nc2cccc(COc3cccc(NC(=O)C4CCCN4C(=O)OC(C)(C)C)c3)c2)n1` (centres undefined), the IC50 in [1] (read-out: IC50) is 15.2 µM.
For the compound `Cc1cc(C)nc(SCC(=O)Nc2cccc(COc3cccc(NC(=O)c4ccco4)c3)c2)n1`, in test [1] (read-out: IC50), the IC50 came out at 123 µM.
For the compound `COc1cccc(SCC(=O)Nc2cccc(COc3ccc(NC(=O)c4cccs4)cc3)c2)c1`, the IC50 in test [1] (read-out: IC50) is greater than 300 µM.
The same measure, in the same setting: with `Cc1cc(C)nc(SCC(=O)Nc2cccc(COc3ccc(NC(=O)C4CCCN4)cc3)c2)n1` (centres undefined) the figure was 41.3 µM; with `CC(C)n1cnc(SCC(=O)Nc2cccc(COc3ccc(NC(=O)c4cccs4)cc3)c2)n1`, 142 µM; with `CNC(=S)NCCCC(=O)Nc1ccc(OCc2cccc(NC(=O)CSc3nc(C)cc(C)n3)c2)cc1`, 9.56 µM.
For the compound `Cc1cc(C)nc(SCC(=O)Nc2cccc(COc3ccccc3)c2)n1`, the figures for the IC50 in test [1] (read-out: IC50) and in [1] (read-out: pIC50 (converted)) were 25.9 µM and 26.3 µM, respectively.
Take `Cn1cc(C(=O)Nc2ccc(OCc3cccc(NC(=O)COc4cccc5ccccc45)c3)cc2)cn1`: in [1] (read-out: IC50), the IC50 is greater than 300 µM.
Take `CCOCC(=O)Nc1ccc(OCc2cccc(NC(=O)CSc3nc(C)cc(C)n3)c2)cc1`: in test [1] (read-out: IC50), the IC50 is 110 µM.
